{"data": "Results collected from several papers", "target": "Calcium/calmodulin-dependent protein kinase type 1D (CAMK1D, Homo sapiens, UniProt Q8IU85)", "note": "Compare with care: the assays were run in different laboratories."}
{"SMILES": "CNCc1ccccc1-c1csc([C@@H](C)Nc2nc(C)nc3cc(OC)c(OC)cc23)c1", "observed": "cell-free assay", "method": "competition with immobilised ligand", "tested at": "1 µM", "endpoint": "remaining binding", "result": "100%"}
{"SMILES": "c1ccc(CNc2nc(N3CCOc4ccccc43)nc3c2CCCC3)cc1", "observed": "target engagement in cells", "action": "inhibitor", "method": "chemoproteomics", "tested at": "20 mM", "endpoint": "inhibition", "result": "-2.2%"}
{"SMILES": "Cc1cnc(NC2CCOCC2)nc1-n1cnc(C(=O)NC(CN)c2cc(F)cc(Cl)c2)c1 (stereo not drawn)", "observed": "enzyme activity", "action": "inhibitor", "method": "radiometric", "tested at": "1 µM", "endpoint": "remaining activity", "result": "84%"}
{"SMILES": "COc1cc2ncnc(Nc3ccc(Oc4ccccc4)c(C)c3C)c2cc1OC", "observed": "enzyme activity", "action": "inhibitor", "tested at": "1 µM", "endpoint": "inhibition", "result": "1%"}
{"SMILES": "CNC(=O)c1cc(Oc2ccc(NC(=O)Nc3ccc(Cl)c(C(F)(F)F)c3)cc2)ccn1", "observed": "enzyme activity", "action": "inhibitor", "tested at": "10 µM", "endpoint": "inhibition", "result": "22%"}
{"SMILES": "CS(=O)(=O)c1cc(C2(NC(=O)c3cncc4c3cnn4-c3ccc(F)cc3)CC2)ccn1", "observed": "cell-free assay", "method": "competition with immobilised ligand", "tested at": "1 µM", "endpoint": "remaining binding", "result": "90%"}
{"SMILES": "Nc1ncnc2occ(-c3ccc(NC(=O)Nc4cc(C(F)(F)F)ccc4F)cc3)c12", "observed": "cell-free assay", "action": "inhibitor", "tested at": "20 µM", "endpoint": "remaining signal", "result": "2.8%"}
{"SMILES": "Cc1c(NC(=O)c2cc(C(N)=O)nc3cc(F)ccc23)c(C(F)(F)F)nn1Cc1ccc(C(C)(C)C)cc1", "observed": "cell-free assay", "method": "competition with immobilised ligand", "tested at": "1 µM", "endpoint": "remaining binding", "result": "84%"}
{"SMILES": "O=C(Nc1cnn(-c2csc(C(=O)NC3COC3)c2)c1)Nc1c(F)cccc1Cl", "observed": "enzyme activity", "action": "inhibitor", "tested at": "5 µM", "endpoint": "remaining activity", "result": "99.6%"}
{"SMILES": "CN1CC(Oc2cnc(C#N)cc2-c2ccn3nc(NC(=O)C4CC4)cc3c2)C1", "observed": "enzyme activity", "action": "inhibitor", "tested at": "1 µM", "endpoint": "inhibition", "result": "-2%"}
{"SMILES": "CCS(=O)(=O)c1cc2cc(C[C@@](O)(CC(C)(C)c3ccc(F)cc3C(N)=O)C(F)(F)F)[nH]c2cn1", "observed": "cell-free assay", "method": "competition with immobilised ligand", "tested at": "1 µM", "endpoint": "remaining binding", "result": "89%"}
{"SMILES": "Cc1cc(NC(=O)c2cccc3cc(-c4cccc5[nH]nc(N)c45)ccc23)ccc1F", "observed": "enzyme activity", "action": "inhibitor", "tested at": "0.1 µM", "endpoint": "activity vs control", "result": "102%"}
{"SMILES": "CC1=C(C#N)C(c2ccc3c(c2)c(NC(=O)c2ccccc2C)nn3C)C(C#N)=C(C)N1", "observed": "cell-free assay", "method": "competition with immobilised ligand", "tested at": "1 µM", "endpoint": "remaining binding", "result": "93%"}
{"SMILES": "Cn1c2c(c3ccc(Cl)c(Cl)c31)C(C#N)C1(CCOCC1)NC2=O (stereo not drawn)", "observed": "thermal stability", "method": "DSF", "tested at": "10 µM", "endpoint": "ΔTm", "result": "-0.5 °C"}
{"SMILES": "Cc1ccc(Nc2nccc(N(C)c3ccc4c(C)n(C)nc4c3)n2)cc1S(N)(=O)=O", "observed": "enzyme activity", "action": "inhibitor", "tested at": "10 µM", "endpoint": "inhibition", "result": "32%"}
{"SMILES": "O=C1NC(=O)c2cc(Nc3ccc(F)cc3)c(Nc3ccc(F)cc3)cc21", "observed": "cell-free assay", "tested at": "0.5 µM", "endpoint": "remaining signal", "result": "78.1%"}
{"SMILES": "Cn1c2c(c3ccc(Cl)c(Cl)c31)C(C#N)C(C)(C)NC2=O (stereo not drawn)", "observed": "thermal stability", "method": "DSF", "tested at": "10 µM", "endpoint": "ΔTm", "result": "-0.6 °C"}
{"SMILES": "CC(C)(C)c1nc(-c2cccc(NS(=O)(=O)c3c(F)cccc3F)c2F)c(-c2ccnc(N)n2)s1", "observed": "enzyme activity", "action": "inhibitor", "method": "radiometric", "tested at": "1 µM", "endpoint": "remaining activity", "result": "116%"}
{"SMILES": "Cn1c2c(c3ccc(Cl)c(Cl)c31)C(C#N)C1(CCCC1)NC2=O (stereo not drawn)", "observed": "thermal stability", "method": "DSF", "tested at": "10 µM", "endpoint": "ΔTm", "result": "0 °C"}
{"SMILES": "O=C1Nc2ccc(Cl)cc2C1=Cc1cc(Cl)c(O)c(Cl)c1", "observed": "cell-free assay", "tested at": "0.5 µM", "endpoint": "remaining signal", "result": "104%"}
{"SMILES": "C[C@@H]1CN(c2cc(-c3nn(C)c4ccc(OC5(C)CC5)cc34)ncn2)C[C@H](C)O1", "observed": "cell-free assay", "method": "competition with immobilised ligand", "tested at": "1 µM", "endpoint": "remaining binding", "result": "100%"}
